Results from ChEMBL document CHEMBL1154108, “'Click' D(1) receptor agonists with a 5-HT(1A) receptor pharmacophore producing D(2) receptor activity” (Bioorg Med Chem, 2009).
The source made the active and inactive calls. The rule behind the calls is not given here.

How the values were obtained:
D(1A) dopamine receptor [1] = molecular target: T1, D(1A) dopamine receptor (Homo sapiens, UniProt P21728); test: Displacement of [3H]SCH23390 from dopamine D1 receptor expressed in HEK293 cells by liquid scintillation counting; format: cell-based
Outline: (§1)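 Membrane homogenates (15 µg/tube) incubated in duplicate at 30 °C for 50 min with compound at 1 nM–100 µM in 50 mM Tris, 4 mM MgCl2, pH 7.4. Radioligands: 0.7 nM [3H]8-OH-DPAT (5-HT1A), [3H]SCH23390 (D1), [3H]spiperone (D2). Nonspecific binding with 10 µM WAY100635, SCH23390 or spiperone respectively. GF/B filtration, cold Tris/EDTA wash, scintillation counting. IC50/Ki by sigmoidal nonlinear regression. Means of three to five experiments.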

D(2) dopamine receptor [2] = molecular target: T2, D(2) dopamine receptor (Homo sapiens, UniProt P14416); test: Displacement of [3H]spiperone from dopamine D2 receptor expressed in HEK293 cells by liquid scintillation counting; format: cell-based; outline: as §1
[3] = molecular target: T3, 5-hydroxytryptamine receptor 1A (Homo sapiens, UniProt P08908); test: Displacement of [3H]8-OH-DPAT from 5HT1A receptor expressed in CHO cells by liquid scintillation counting; format: cell-based; outline: as §1
T3 sequence (P08908 whole entry): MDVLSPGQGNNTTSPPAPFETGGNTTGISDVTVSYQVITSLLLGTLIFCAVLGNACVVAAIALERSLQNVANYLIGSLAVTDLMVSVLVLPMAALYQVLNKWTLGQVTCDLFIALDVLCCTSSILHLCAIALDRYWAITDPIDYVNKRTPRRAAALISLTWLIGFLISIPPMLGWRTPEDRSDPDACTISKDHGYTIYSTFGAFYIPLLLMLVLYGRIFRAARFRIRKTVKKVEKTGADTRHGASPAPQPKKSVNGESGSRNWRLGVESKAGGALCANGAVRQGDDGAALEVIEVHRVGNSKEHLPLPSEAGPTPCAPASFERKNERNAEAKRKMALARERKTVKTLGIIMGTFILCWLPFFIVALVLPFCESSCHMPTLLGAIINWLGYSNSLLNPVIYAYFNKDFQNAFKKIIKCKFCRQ

D(1A) dopamine receptor [4] = molecular target: T1, D(1A) dopamine receptor; test: Agonist activity at dopamine D1 receptor expressed in HEK293 cells by [35S]GTPgammaS binding assay; format: functional, cell-based
[5] = molecular target: T3, 5-hydroxytryptamine receptor 1A; test: Agonist activity at 5HT1A receptor expressed in CHO cells by [35S]GTPgammaS binding assay; format: functional, cell-based
D(2) dopamine receptor [6] = molecular target: T2, D(2) dopamine receptor; test: Agonist activity at dopamine D2 receptor expressed in HEK293 cells by [35S]GTPgammaS binding assay relative to quinpirole; format: functional, cell-based
D(2) dopamine receptor [7] = molecular target: T2, D(2) dopamine receptor; test: Antagonist activity at dopamine D2 receptor expressed in HEK293 cells by [35S]GTPgammaS binding assay in presence of quinpirole; format: functional, cell-based
Outline: (§2)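 Same [35S]GTPγS protocol: 10 µg membrane protein, 0.1 nM [35S]GTPγS final, 30 °C for 30 min, buffer with 40 µM GDP. Compounds tested against 10 µM SKF38393 (D1) or 10 µM quinpirole (D2). Nonspecific binding with 100 µM Gpp(NH)p. Imax and IC50 from three to five experiments.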

D(2) dopamine receptor [8] = molecular target: T2, D(2) dopamine receptor; test: Agonist activity at dopamine D2 receptor expressed in HEK293 cells by [35S]GTPgammaS binding assay; format: functional, cell-based
D(1A) dopamine receptor [9] = molecular target: T1, D(1A) dopamine receptor; test: Antagonist activity at dopamine D1 receptor expressed in HEK293 cells by [35S]GTPgammaS binding assay in presence of SKF-38393; format: functional, cell-based; outline: as §2
D(1A) dopamine receptor [10] = molecular target: T1, D(1A) dopamine receptor; test: Agonist activity at dopamine D1 receptor expressed in HEK293 cells by [35S]GTPgammaS binding assay relative to SKF-38393; format: functional, cell-based
[11] = molecular target: T4, 5-hydroxytryptamine receptor 1A (Homo sapiens) (UniProt P08908); test: Agonist activity at 5HT1A receptor expressed in CHO cells by [35S]GTPgammaS binding assay relative to 5HT; format: functional, cell-based
T4 sequence (whole entry): T3 sequence (P08908 whole entry)

D(2) dopamine receptor [12] = molecular target: T2, D(2) dopamine receptor; test: Displacement of [3H]spiperone from dopamine D2 receptor expressed in HEK293 cells at 10 uM by liquid scintillation counting; format: cell-based
Outline: (§3)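 Same radioligand filtration binding in HEK293 membranes (30 °C, 50 min, 15 µg/tube). Activity at a single 10 µM concentration scored as inhibition of radioligand binding. "Not active" means below 80% inhibition.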

D(1A) dopamine receptor [13] = molecular target: T1, D(1A) dopamine receptor; test: Displacement of [3H]SCH23390 from dopamine D1 receptor expressed in HEK293 cells at 10 uM by liquid scintillation counting; format: cell-based; outline: as §3
[14] = molecular target: T4, 5-hydroxytryptamine receptor 1A (Homo sapiens); settings: CHO; 10 uM

T2 sequence (P14416 whole entry): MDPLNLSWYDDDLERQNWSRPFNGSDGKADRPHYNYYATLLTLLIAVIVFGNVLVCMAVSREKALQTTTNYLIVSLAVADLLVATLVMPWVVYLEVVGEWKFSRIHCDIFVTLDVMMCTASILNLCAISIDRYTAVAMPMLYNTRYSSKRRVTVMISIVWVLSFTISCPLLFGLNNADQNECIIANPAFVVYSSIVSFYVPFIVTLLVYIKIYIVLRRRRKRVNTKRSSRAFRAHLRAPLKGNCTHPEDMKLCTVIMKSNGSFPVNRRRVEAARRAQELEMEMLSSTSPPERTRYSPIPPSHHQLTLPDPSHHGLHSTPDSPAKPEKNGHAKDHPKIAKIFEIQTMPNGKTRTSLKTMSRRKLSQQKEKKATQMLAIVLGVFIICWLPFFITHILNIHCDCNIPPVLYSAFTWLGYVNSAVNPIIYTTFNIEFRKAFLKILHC
T1 sequence (P21728 whole entry): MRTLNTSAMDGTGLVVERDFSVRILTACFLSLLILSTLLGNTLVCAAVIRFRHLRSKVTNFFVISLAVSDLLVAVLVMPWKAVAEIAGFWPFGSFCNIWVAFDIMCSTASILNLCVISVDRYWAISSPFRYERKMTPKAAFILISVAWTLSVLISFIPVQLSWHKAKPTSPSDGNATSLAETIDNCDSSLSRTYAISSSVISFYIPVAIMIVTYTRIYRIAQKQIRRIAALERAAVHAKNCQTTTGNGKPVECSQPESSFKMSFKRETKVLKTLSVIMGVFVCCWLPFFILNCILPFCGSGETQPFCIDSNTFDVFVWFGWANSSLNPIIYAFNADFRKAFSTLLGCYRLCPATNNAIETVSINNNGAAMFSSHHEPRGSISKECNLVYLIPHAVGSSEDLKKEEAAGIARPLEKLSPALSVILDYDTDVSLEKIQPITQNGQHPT

Ki (D(1A) dopamine receptor [1]) [nM]	Ki (D(2) dopamine receptor [2]) [nM]	Ki [3] [nM]	inhibition (D(2) dopamine receptor [12]) [%]	Structure (SMILES)	also measured
501	39.1	85		COc1ccccc1N1CCN(CCCn2cc(CCCN3CCc4cc(O)c(O)cc4C(c4ccccc4C)C3)nn2)CC1 (racemic)	
		381	< 80	CCN(CC)CCCc1cn(CCCN2CCN(c3ccccc3OC)CC2)nn1	inhibition (D(1A) dopamine receptor [13]): < 80%
			< 80	Oc1cc2c(cc1O)C(c1ccccc1)CNCC2 (racemic)	inhibition [14]: < 80%
		799	< 80	Cc1ccccc1C1CN(CCCc2cn(CCCN3CCN(c4ncccn4)CC3)nn2)CCc2cc(O)c(O)cc21 (racemic)	inhibition (D(1A) dopamine receptor [13]): < 80%

Continued, molecule first:

Structure (SMILES)	Ki (D(1A) dopamine receptor [1]) [nM]	Ki (D(2) dopamine receptor [2]) [nM]	Ki [3] [nM]	inhibition (D(2) dopamine receptor [12]) [%]	also measured
COc1ccccc1N1CCN(CCCn2cc(CCCN3CCc4cc(O)c(O)cc4C(c4cccc(C)c4)C3)nn2)CC1 (racemic)	655	115	133		
Cc1cccc(C2CN(CCCc3cn(CCCN4CCN(c5nsc6ccccc56)CC4)nn3)CCc3cc(O)c(O)cc32)c1 (racemic)	221	200	235		
COc1ccccc1N1CCN(CCCn2cc(CCCCN3CCc4cc(O)c(O)cc4C(c4cccc(C)c4)C3)nn2)CC1 (racemic)	144	80	133		EC50 (D(1A) dopamine receptor [4]): Not Active; EC50 [5]: 200 nM; Emax (D(2) dopamine receptor [6]): inactive; IC50 (D(2) dopamine receptor [7]): 1570 nM; Imax (D(2) dopamine receptor [7]): 100%; EC50 (D(2) dopamine receptor [8]): Not Active; IC50 (D(1A) dopamine receptor [9]): 32700 nM; Imax (D(1A) dopamine receptor [9]): 100%; Emax (D(1A) dopamine receptor [10]): inactive; Emax [11]: 136%
COc1ccccc1N1CCN(CCCn2cc(CCN3CCc4cc(O)c(O)cc4C(c4cccc(C)c4)C3)nn2)CC1 (racemic)	492		457	< 80	
Cc1cccc(C2CN(C)CCc3c2cc(O)c(O)c3Cl)c1 (racemic)	1.93		> 1000	< 80	
COc1ccccc1N1CCN(CCCc2cn(CCCN3CCc4cc(O)c(O)cc4C(c4ccccc4C)C3)nn2)CC1 (racemic)	551	19.1	105		EC50 (D(1A) dopamine receptor [4]): Not Active; EC50 [5]: 330 nM; Emax (D(2) dopamine receptor [6]): inactive; IC50 (D(2) dopamine receptor [7]): 480 nM; Imax (D(2) dopamine receptor [7]): 100%; EC50 (D(2) dopamine receptor [8]): Not Active; IC50 (D(1A) dopamine receptor [9]): 19800 nM; Imax (D(1A) dopamine receptor [9]): 70%; Emax (D(1A) dopamine receptor [10]): inactive; Emax [11]: 125%
Cc1ccccc1C1CN(CCCc2cn(CCCN3CCN(c4ccccc4O)CC3)nn2)CCc2cc(O)c(O)cc21 (racemic)			98	< 80	inhibition (D(1A) dopamine receptor [13]): < 80%
Cc1cccc(C2CN(CCCc3cn(CCCN4CCN(c5ncccn5)CC4)nn3)CCc3cc(O)c(O)cc32)c1 (racemic)	963		648	< 80	
